In PubChem BioAssay AID1885 (Broad Institute, 2009):
In all, about 300,000 compounds went through this assay and about 4,400 (1.5%) were called active. The sample as a whole holds a higher share of actives than the screen did. Values without a mark were called inactive.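 Rule for the calls: active = mean inhibition across valid replicates above about 55% (limit read from the data); inconclusive = mean below that limit but half or more replicates reach it; inactive = mean below it, under half of replicates reach it.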

assay: inhibitors of intracellular T. cruzi growth, primary screen, luminescence, NIH3T3 host cells (AID 1885);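 note: signal also drops with host cell toxicity which is not excluded here; 0% = plate median of DMSO wells and 100% = zero luminescence signal; higher percent means less beta-gal luminescence so fewer parasites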; conditions: T. cruzi beta-gal in NIH3T3, luminescence, 90 h; hits give high values; concentration not given here
Procedure, shortened: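 Assay system: NIH/3T3 host cells with β-galactosidase reporter T. cruzi; input: 5,000 host fibroblasts per well; compound: single 50 nL compound addition per well in DMSO; timing: ≥90 h infection period, 3 h prior cell attachment; measured by: GalScreen β-gal luminescence, detergent lysis, 60 min; evaluation: percent inhibition of parasite-derived β-gal signal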

| Compound | inhibition |
| --- | --- |
| COc1ccc2ccccc2c1/C=N/NC(=O)c1cc(C)[nH]n1 | -14.2% |
| Cc1ccc(-c2nn(-c3ccccc3)cc2/C=N/NC(=O)c2ccc3c(c2)OCO3)cc1 | 28% |
| O=C(CN1CCN(S(=O)(=O)c2ccc(F)cc2)CC1)Nc1ccccc1F | 4.08% |
| O=[N+]([O-])c1ccc2oc(-c3cccc(O)c3)nc2c1 | -23.1% |
| COc1cccc(C(=O)NCCS(=O)(=O)NCC2CCCO2)c1 (stereo unspecified) | -7.57% |
| COc1ccc(-c2noc(COc3ccc(Cl)c(C)c3)n2)cc1 | -9.09% |
| CCOC(=O)COc1ccc([N+](=O)[O-])cc1 | -3.58% |
| O=C(NNS(=O)(=O)c1ccc([N+](=O)[O-])cc1)C1CCCCC1 | -10.2% |
| CCCCn1c(N)c(N(CC(C)C)C(=O)CSc2ccc([N+](=O)[O-])cc2)c(=O)[nH]c1=O | 6.23% |
| O=C(NCCN1CCOCC1)c1cc(-c2cccs2)nc2ccccc12 | -5.61% |
| CCCCNC(=O)N1CCCC(N(C)CCc2ccc(OC)c(OC)c2)C1 (stereo unspecified) | 37.8% |
| Fc1ccccc1COc1ccccc1CNCc1ccncc1 | 65.1% (active) |
| CCCn1nc(C(=O)NNC(=O)CSCC(=O)Nc2cc(C)on2)c2ccccc2c1=O | -11.5% |
| CN(C)CCN(C(=O)C1CCCCC1)c1nc2cc3c(cc2s1)OCO3 | 28.7% |
| CC(=O)c1sc(NC(=O)CCCOc2ccccc2C)nc1C | -0.939% |
| Cc1cc(-c2ccc(/C=N/n3cnnc3)o2)c([N+](=O)[O-])cc1C | -3.12% |
| NC(N)=N/N=C/c1ccc(Cl)c([N+](=O)[O-])c1 | 60.6% (active) |
| CCC(C(=O)NCc1ccc(OC)cc1)n1nc(C)n2c(cc3occc32)c1=O (stereo unspecified) | -2.81% |
| O=C(NCCN1CCOCC1)c1ccc(/C=C2\Sc3ccccc3N(Cc3ccc(F)cc3)C2=O)cc1 | 10.9% |
| Cn1c(CCN2CCCC2)nc2cc(NS(=O)(=O)c3ccccc3)ccc21 | 9.31% |
| COc1ccc(C2CC(c3ccccc3)=NN2C(=O)c2ccc(Cl)c([N+](=O)[O-])c2)cc1 (stereo unspecified) | 54.8% (active) |
| O=C(Nc1ccccc1Cl)Nc1cccc2cccnc12 | 3.14% |
| Cc1cc(OCC(=O)NC2CCN(C)CC2)ccc1[N+](=O)[O-] | 49.2% |

| Compound | inhibition |
| --- | --- |
| O=C(O)c1ccccc1NC(=O)c1ccccc1-c1ccccc1C(=O)O | -1.15% |
| CCOc1ccc(N(C)Cc2cc(=O)oc3ccc(OC)cc23)cc1 | 79.2% (active) |
| COc1ccc(CNc2cc(C)cc(C)c2)cc1OC | -0.404% |
| COc1ccccc1NC(=O)CN1CCN(S(=O)(=O)c2ccc(Br)cc2)CC1 | 8.31% |
| CCN1CCN(CCNC(=O)c2ccc(/C=C3/Sc4ccccc4N(Cc4cccc(C)c4)C3=O)cc2)CC1 | 59% (active) |
| c1ccc(NCc2cccc3ccccc23)nc1 | 1.93% |
| CC(=O)/C(=N\Nc1ccc(Cl)cc1Cl)Sc1cccc2cccnc12 | 67.6% (active) |
| Cc1ccc(-c2csc(NC(=O)C3=COCCO3)n2)cc1C | 71.6% (active) |
| COc1ccc(CNC(=O)C(=O)N2CCC3(CC2)OCCN3S(=O)(=O)c2ccc(C)cc2)cc1 | -4.09% |
| Cc1ccc(-n2c(SCC(=O)N3c4ccccc4Sc4ccccc43)nnc2-c2ccncc2)cc1 | 63.1% (active) |
| COc1ccc(-c2oc(/N=C/N3CCCC3)c(C#N)c2-c2ccc(OC)cc2)cc1 | 57.6% (active) |
| CNC(=O)c1ccc(NC(=O)c2cccc(C(F)(F)F)c2)cc1 | -8.58% |
| CN1CCN(c2ccc(S(=O)(=O)N3CCCCC3)cc2NC(=O)Cc2ccccc2F)CC1 | 45.1% |
| COc1cc(NC(=O)CSc2ccc(-c3cccnc3)nn2)cc(OC)c1 | 1.76% |
| Cc1nc(N=C(N)N)nc2c(C)cccc12 | 56.5% (active) |
| COc1ccc(CCNC(=O)C(=O)NCC2CCCN2S(=O)(=O)c2cccs2)cc1OC (stereo unspecified) | 17.5% |
| COC(=O)C(C(=O)Nc1cccc(Cl)c1C)C1CCCC1 (stereo unspecified) | -20.2% |
| COc1ccccc1CCC(=O)NNC(=O)c1ccncc1 | 10.4% |
| COc1cc(NS(=O)(=O)c2ccc3ccccc3c2)c2ncccc2c1 | 76.5% (active) |
| O=C(NCCCN1CCOCC1)c1ccc([N+](=O)[O-])cc1[N+](=O)[O-] | 64.7% (active) |
| COc1cc(CN2CCCC(C(=O)c3ccc(SC)cc3)C2)cc(Cl)c1O (stereo unspecified) | 24.2% |
| COc1ccccc1C(=O)Nc1ccc(Nc2ccccc2)cc1 | -9% |
| CCn1c(=N)n(CC(=O)c2cccc(OC)c2)c2ccccc21 | 7.38% |

| Compound | inhibition |
| --- | --- |
| CC(C)CN(C(=O)COC(=O)c1ccc2ccccc2c1)c1c(N)n(Cc2ccccc2)c(=O)[nH]c1=O | 2.62% |
| CCOC(=O)c1sc(=S)n2c1[nH]c(=O)c1ccc(C(=O)OC)cc12 | 4.87% |
| COc1ccc(N=Cc2c(O)[nH]c3ccccc23)cc1OC | -17.8% |
| COc1ccc(-n2nnnc2CNC(=O)c2ccc3ccccc3c2)cc1 | -2.55% |
| CC(C)c1ccc(NC(=S)NNc2ccc(Cl)c(C(=O)O)c2)cc1 | 14.4% |
| Cc1ccc(Cc2nnc(SCC(=O)Nc3ccc(C)cc3C)[nH]c2=O)cc1 | -8.53% |
| CC(C)CC(O)C1CCN(C(=O)CCc2nnc(-c3ccc4c(c3)OCO4)o2)CC1 (stereo unspecified) | 3.35% |
| O=C(O)CN1CCN(C(c2ccccc2)c2ccccc2)CC1 | -9.78% |
| Cc1ccc(S(=O)(=O)NCCC(=O)NNC(=O)C2COc3ccccc3O2)cc1 (stereo unspecified) | 1.4% |
| CCC(=O)/C(=C(/O)c1ccccc1)c1nc2ccccc2[nH]1 | 3.53% |
| O=C(NC1CCN(Cc2ccccc2)CC1)c1ccc(Oc2cc(Cl)cc(Cl)c2)o1 | 44.9% |
| Cc1ccc(S(=O)(=O)CCC(=O)Nc2nnc(CC(C)C)s2)cc1 | -32% |
| Cc1occc1C(=O)NC1CCCN(Cc2ccc(CC(C)C)cc2)C1 (stereo unspecified) | 57.7% (active) |
| C=CCOc1cccc(CNCc2cccnc2)c1 | 17.4% |
| Cc1nc(/N=C(\N)NC(=O)NC2CCCCC2)nc2ccccc12 | 10.4% |
| CN(C)CCCN(C(=O)c1ccc(S(=O)(=O)N2CCCCCC2)cc1)c1nc2cc3c(cc2s1)OCCO3 | 65.3% (active) |
| O=C(Nc1ccccc1C(=O)Nc1ccncc1)c1ccc([N+](=O)[O-])cc1 | 31.4% |
| CC(C)(C)[C@H]1C=C(C(=O)NCc2ccccc2)O[C@@H](OCc2ccc(CO)cc2)C1 | 7.55% |
| Cc1ccc(NC(=O)c2cnc(SCC(=O)NCC3CCCO3)n(C)c2=O)cc1 (stereo unspecified) | -7.14% |
| O=C(NCC1CCN(Cc2ccccc2Cl)CC1)Nc1cccc(Cl)c1 | 49.4% |
| Fc1ccccc1N=C1Nc2cccc3cccc1c23 | -4.12% |
| NC(=S)N/N=C/c1coc2cc(Cl)ccc2c1=O | -10.9% |
| CS(=O)(=O)N(CC(=O)N1CCc2ccccc2C1)c1ccc(Br)cc1 | 17.3% |

| Compound | inhibition |
| --- | --- |
| COc1cccc2sc(Nc3nc(C)c(C(C)=O)s3)nc12 | 89.1% (active) |
| Fc1ccc(CNCc2ccc(Br)cc2)cc1 | -7.54% |
| NC(=S)Nc1c(Cl)cccc1Cl | -4.22% |
| CNC(=O)C(=O)N/N=C/c1ccccn1 | -8.15% |
| COc1ccccc1OCC(O)CN1CCOCC1 (stereo unspecified) | 1.66% |
| CN1CCc2ccccc2C1Cc1ccccc1NC(=O)c1sc2ccccc2c1Cl (stereo unspecified) | 54.6% (active) |
| CCNS(=O)(=O)c1ccc(NC(=O)Nc2cccc(OC)c2)cc1 | -9.54% |
| CCCn1c(C2CCCN2c2nc(-c3ccc(OC)cc3)cs2)nc2ccccc21 (stereo unspecified) | -7.75% |
| CC(C)COC(=O)c1ccc(NC(=O)C2C3C=CC(C3)C2C(=O)O)cc1 (stereo unspecified) | 1.59% |
| N#C/C(=C\C1=C(N2CCOCC2)C(=C\c2ccccc2)/CC1)C(=O)Nc1ccccc1F | 57.8% (active) |
| CCCOc1ccc(C(=O)CCC(=O)OC(C)C(=O)Nc2ccc(NC(C)=O)cc2)cc1 (stereo unspecified) | -13.4% |
| Oc1ccc(/C=N/Nc2nc(-c3ccccc3F)nc3ccccc23)c(O)c1 | -4.73% |
| Cc1ccc(S(=O)(=O)N2CCCC2C(=O)OCc2nc3sc(C)c(C)c3c(=O)[nH]2)cc1 (stereo unspecified) | -13% |
| O=c1[nH]c(CCl)nc2cc(-c3ccc(Cl)cc3)sc12 | 55.8% (active) |
| CCOc1cc(NC(=O)Nc2ccccc2)c(OCC)cc1NC(=O)CC | -28.4% |
| COc1cccc(-c2nc(CS(=O)(=O)CC(=O)NCCc3ccc(OC)c(OC)c3)c(C)o2)c1 | 21.5% |
| O=C(O)c1ccn(COc2ccc(Br)cc2)n1 | -13.4% |
| Cc1cccc(N(CC(=O)N=Nc2c(O)[nH]c3ccccc23)S(C)(=O)=O)c1C | 16.1% |
| COc1ccccc1/C=N/Nc1nc(C)c(C(C)=O)s1 | 6.16% |
| CCCc1nc2c(c(=O)c3ccccc3n2C)c(=O)n1C1CCCCCC1 | 22.4% |
| COc1ccccc1C1=Nc2cccc3cccc(c23)N1 | 55% (active) |
| c1ccc2c(c1)C(=NC1CCCCC1)NC2=NC1CCCCC1 | 55.5% (active) |
